Compounds with a hit are over-represented: about 6.7% of the library has one in this group of screens.
T cruzi repl: inhibitors of intracellular T. cruzi growth, primary screen, luminescence, NIH3T3 host cells | T. cruzi beta-gal in NIH3T3, 90 h | inhibition, % (concentration not given with the values) | 300,000 tested, 1.4% active | AID 1885, 2009;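 active means mean inhibition across valid replicates above about 55%, limit read from the data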;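 further: signal also drops with host cell toxicity which is not excluded here; 0% = plate median of DMSO wells and 100% = zero luminescence signal; higher percent means less beta-gal luminescence so fewer parasites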
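Assay system: NIH/3T3 host cells with β-galactosidase reporter T. cruzi; input: 5,000 host fibroblasts per well; compound: single 50 nL compound addition per well in DMSO; timing: ≥90 h infection period, 3 h prior cell attachment; measured by: GalScreen β-gal luminescence, detergent lysis, 60 min; evaluation: percent inhibition of parasite-derived β-gal signal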
NR3A LBD binder: binders of NR3A ligand-binding domain, primary screen, biophysical, differential scanning fluorimetry, uHTS; 340,000 tested, 2.5% active; Tm shift relative to glycine control, % at 25 µM; NR3A LBD differential scanning fluorimetry, Tm shift; 0% = protein alone, 100% = glycine-bound protein; AID 1259313, 2017;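 active means melting temperature shift of at least 10% of the positive control shift, at one fixed dose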
Beta cell apopt: inhibitors of cytokine-induced beta cell apoptosis, primary screen, luminescence; 300,000 tested, 0.8% active; protection from apoptosis, % (concentration not given with the values); AID 435005, 2010; INS-1E cytokine-induced death, ATP luminescence, 48 h; percent of positive-control rescue, neutral wells zero;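 active means Every replicate reaches about 75%, or at least half do and their mean reaches it too, limit read from the data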;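 further: 0% = cytokine-treated negative control wells and 100% = positive control rescue; higher means more ATP so stronger rescue from cytokine killing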
CHOP inh: inhibitors of CHOP promoter induction, primary screen, cell-based, unfolded protein response, luciferase reporter; CHO-K1 CHOP-promoter luciferase, tunicamycin-induced, 15-18 h; inhibition, % at 10 µM; 220,000 tested, 3.8% active;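 active means compounds that reduced the stress-induced luciferase reporter signal by more than about 70% of percent inhibition, limit read from the data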;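 further: 0% = tunicamycin plus vehicle and 100% = wells without tunicamycin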
PREPL inhibitor: PREPL enzyme inhibitors, primary screen, biochemical, fluorescence polarization | recombinant PREPL, fluorescence polarization activity-based probe | Prolyl endopeptidase-like (Homo sapiens), Q4J6C6 | 320,000 tested, 0.68% active | inhibition, % at 5.96 µM; in the data active means inhibition above about 43%;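 further: 0% = enzyme with DMSO and 100% = wells lacking enzyme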
Target sequence (Q4J6C6 whole entry, looked up): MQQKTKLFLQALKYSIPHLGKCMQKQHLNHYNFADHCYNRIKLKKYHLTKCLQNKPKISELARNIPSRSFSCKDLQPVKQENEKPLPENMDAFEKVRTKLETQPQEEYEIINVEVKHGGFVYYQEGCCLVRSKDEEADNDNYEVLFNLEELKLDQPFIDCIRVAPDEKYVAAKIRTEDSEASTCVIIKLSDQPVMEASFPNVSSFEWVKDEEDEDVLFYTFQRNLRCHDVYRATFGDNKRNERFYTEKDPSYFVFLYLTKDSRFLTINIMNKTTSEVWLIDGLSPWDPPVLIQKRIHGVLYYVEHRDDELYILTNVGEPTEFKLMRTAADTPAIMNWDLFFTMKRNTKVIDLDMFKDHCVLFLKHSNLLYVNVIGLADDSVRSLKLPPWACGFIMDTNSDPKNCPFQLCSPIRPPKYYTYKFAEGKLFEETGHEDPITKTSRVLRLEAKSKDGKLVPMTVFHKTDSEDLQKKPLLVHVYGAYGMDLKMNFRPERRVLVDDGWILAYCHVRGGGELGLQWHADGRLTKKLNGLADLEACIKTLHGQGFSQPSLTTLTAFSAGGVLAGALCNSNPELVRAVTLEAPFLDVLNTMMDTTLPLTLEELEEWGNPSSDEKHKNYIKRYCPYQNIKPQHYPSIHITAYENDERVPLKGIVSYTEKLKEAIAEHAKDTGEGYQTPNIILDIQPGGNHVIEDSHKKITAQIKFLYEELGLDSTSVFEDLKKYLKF
CSC inhib: cancer stem cell viability inhibitors, primary screen, luminescence; 300,000 tested, 1.1% active; cancer stem cell-like cells viability; inhibition, % at 7.5 µM; AID 2717, 2010; in the data active means inhibition above about 75%; tested in HMLE shEcad cells
Active calls of the source: *; ? = inconclusive; . = no result shown.

SMILES	T cruzi repl	NR3A LBD binder	Beta cell apopt	CHOP inh	PREPL inhibitor	CSC inhib
CCCCCc1ccc(OCCCC[n+]2cccc(C)c2)c(CCCCC)c1	52	-9	111*	89*	14	109*
CCN(C(=O)CN1CCOCC1)C1(C)C(=O)c2ccccc2C1=O	-10	0	6	-10	3	-2
O=C(COc1ccccc1)Nc1nc2cc3c(cc2s1)OCO3	4	14*	2	.	7	55
Cc1ccc2sc(N3CCN(CCNC(=O)c4ccco4)CC3)nc2c1C	8	0	.	.	-4	-7
COc1ccc2[nH]c(=O)c(-c3noc(-c4ccccc4)n3)cc2c1	23	-1	-1	88*	-15	.
COCCn1c(=NC(=O)CN2C(=O)CCC2=O)sc2cc(S(N)(=O)=O)ccc21	1	2	-12	9	-4	-11
CCC(C)C(=O)Nc1nc(C)c(-c2csc(Nc3ccc(Cl)cc3)n2)s1 (centres undefined)	58*	-2	-1	66	14	34
COc1ccc(OC)c2sc(NC(=O)c3ccc(Br)s3)nc12	-12	0	68	91*	6	-5
CSc1ccccc1NC(=O)CN1CCN(S(=O)(=O)c2ccccc2[N+](=O)[O-])CC1	.	2	-20	.	3	-10
O=C(CNC(=O)c1ccccc1F)NNC(=O)c1ccccc1O	-18	-3	0	.	9	4
CCN(C(=O)COC(=O)CNC(=O)c1ccc(C)s1)c1ccccc1	-8	0	-2	9	1	-16
Fc1cccc(NC(=S)NCc2ccc(Cl)cc2)c1	0	-1	.	39	1	7
CCOC(=O)N1CCN=C1SCc1ccc(C(F)(F)F)cc1	8	1	-4	-8	15	-5
COc1ccc(C=C2SC(=O)NC2=O)cc1OC	.	16*	.	.	.	.
Cc1noc(C)c1S(=O)(=O)Nc1ccc2c(c1)CC(=O)N([C@H](C)CO)C[C@H](C)[C@H](CN(C)S(=O)(=O)c1ccc(F)cc1)O2	.	0	1	.	3	.
C=CCn1c(SCC(=O)NC(=O)NCc2ccco2)nc2sc(CC)cc2c1=O	8	0	16	83*	-1	-8
CCn1c(=O)c([N+](=O)[O-])c(NC2CCS(=O)(=O)C2)c2ccccc21 (centres undefined)	.	-6	-4	9	-2	-5
C#CCOCCOCCOCCNc1nc(N2CCOCC2)nc(N2CCN(C(=O)CCCCCCCCCCNC(=O)Cn3cc(CCCCCN)nn3)CC2)n1	.	1	-2	.	8	-17
O=C1CSC(=Nc2ccccc2)N1Cc1ccccc1	-7	1	4	5	-14	-9
COc1ccc(NC(=O)c2ccccc2OCc2ccc(F)cc2)c(OC)c1	13	-9	14	.	-4	28
COC(=O)Nc1ccc(S(=O)(=O)N2c3ccccc3CCC2C)cc1 (centres undefined)	-12	-14	10	.	-1	145*
Cc1ccccc1-c1ccc(CN2CCN(C)C(CCO)C2)cc1 (centres undefined)	58*	0	5	.	26	?
CCc1ccc(OCC(=O)c2c(O)c3ccccc3oc2=O)cc1	-9	1	-1	5	2	-8
O=C(NNC(=O)c1cc2ccccc2cc1O)Nc1ccc(Br)cc1	-8	19*	4	.	8	22
COc1cc([N+](=O)[O-])cc(/C=N/NC(=O)C(C)Nc2cccc(C)c2)c1O (centres undefined)	9	-8	.	2	19	.
SMILES	T cruzi repl	NR3A LBD binder	Beta cell apopt	CHOP inh	PREPL inhibitor	CSC inhib
CC(C)OC(=O)c1ccc(NC(=O)Cn2c(-c3nonc3N)nc3ccccc32)cc1	5	19*	2	-17	3	-24
COc1ccc(C(CNC(=O)c2oc3ccc(OC)cc3c2C)N2CCCC2)cc1 (centres undefined)	17	-2	-7	.	1	12
O=C(NC(=S)NNC(=O)c1cc2ccccc2cc1O)c1ccco1	1	11*	30	24	2	25
Nc1nc(-c2ccccn2)nc(N)c1Cc1ccccc1F	82*	0	20	-43	13	-13
Cc1ccc2nc3cc([N+](=O)[O-])cc([N+](=O)[O-])c3cc2c1	.	2	.	95*	.	.
Cc1cc(C)cc(NC(=O)COC(=O)COc2ccc(N(C)S(=O)(=O)c3cccs3)cc2)c1	.	1	1	.	-1	12
CCc1ccn2cc(-c3cc(-c4ccccc4)no3)nc2c1	-19	-7	13	77*	-16	29
NC(=O)C1CCN(c2cc(Cl)nc(N)n2)CC1	-8	-3	1	21	-1	-11
CC(C)NC(=O)/C(=C\c1cccc([N+](=O)[O-])c1)NC(=O)c1ccccc1	-9	-2	-5	11	0	-3
CN(C)S(=O)(=O)c1cccc(C(=O)OCC(=O)NC2CCCc3ccccc32)c1 (centres undefined)	1	-1	2	-1	-7	1
CN1CCc2c(sc(NC(=O)c3ccc(S(=O)(=O)N4CCc5ccccc54)cc3)c2C(N)=O)C1	-5	.	3	-25	17	82*
COc1cc(Cl)cc(/C=C/c2ccc3ccccc3n2)c1OC(C)=O	-10	-12	12	46	8	1
CCCC1Cc2c(sc(NC(=S)NC(=O)c3ccccc3)c2C#N)CO1 (centres undefined)	9	.	7	86*	2	-1
O=C(O)Cc1cccc(=O)c(O)c1C(=O)O	.	1	.	.	.	.
C/C(=N/Nc1ccnc2cc(Cl)ccc12)c1ccc(N)cc1	60*	-2	-1	.	37	14
O=C(CSc1nnc2c(n1)[nH]c1ccc(F)cc12)NCc1ccc(F)cc1	-1	10*	-1	.	-1	4
CCOC(=O)c1ccc(NC(=S)N2CCSC2c2ccc(Cl)cc2)cc1 (centres undefined)	0	19*	4	45	-9	36
O=c1[nH]c(/C=C/c2ccccn2)nc2ccccc12	4	3	-10	.	3	10
CC(NC(=O)C1CCCN(S(=O)(=O)c2cccs2)C1)c1ccccc1 (centres undefined)	-1	2	0	19	6	-12
COc1ccc(NC(=O)C#Cc2ccccc2)cc1	4	10*	-8	.	6	19
CCOc1ccc(OCCC(=O)OCC(=O)NCc2ccccc2)cc1	-16	2	2	.	14	.

Compound activity from PubChem.
